The results in this text go back to ChEMBL document CHEMBL1629705, “PSI-7851, a pronucleotide of beta-D-2'-deoxy-2'-fluoro-2'-C-methyluridine monophosphate, is a potent and pan-genotype inhibitor of hepatitis C virus replication” (Antimicrob Agents Chemother, 2010).

Calls of active or inactive are those of the source. The rule behind the calls is not given here.

In data set [1] the test system is Hepatitis C virus. The data set can be described thus: Inhibition of Hepatitis C virus Con1 recombinant NS5B polymerase after 30 mins by phosphor imaging. Details: species or system Hepacivirus hominis. The note with it: Con1, 0.5 h. In short, it runs like this: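 C-terminal Δ21-truncated NS5B: 1b Con1 and 2a JFH-1 expressed in E. coli; 3a and 4a cloned from patient serum. Mix: 1 μM each NTP, [α-32P]UTP, 20 ng/μl genotype 1b(−) IRES RNA template, 40 ng/μl enzyme, 1 mM MgCl2, 0.75 mM MnCl2, 2 mM DTT, 50 mM HEPES pH 7.5. Run at 27°C: 30 min (1b, 2a) or 3 h (3a, 4a). EDTA quench, products on membrane read by phosphorimager. Duplicates; IC50 calculated.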

Data set [2] concerns the target T1, DNA polymerase subunit gamma-1 (Homo sapiens, UniProt P54098).
T1 sequence (P54098 whole entry): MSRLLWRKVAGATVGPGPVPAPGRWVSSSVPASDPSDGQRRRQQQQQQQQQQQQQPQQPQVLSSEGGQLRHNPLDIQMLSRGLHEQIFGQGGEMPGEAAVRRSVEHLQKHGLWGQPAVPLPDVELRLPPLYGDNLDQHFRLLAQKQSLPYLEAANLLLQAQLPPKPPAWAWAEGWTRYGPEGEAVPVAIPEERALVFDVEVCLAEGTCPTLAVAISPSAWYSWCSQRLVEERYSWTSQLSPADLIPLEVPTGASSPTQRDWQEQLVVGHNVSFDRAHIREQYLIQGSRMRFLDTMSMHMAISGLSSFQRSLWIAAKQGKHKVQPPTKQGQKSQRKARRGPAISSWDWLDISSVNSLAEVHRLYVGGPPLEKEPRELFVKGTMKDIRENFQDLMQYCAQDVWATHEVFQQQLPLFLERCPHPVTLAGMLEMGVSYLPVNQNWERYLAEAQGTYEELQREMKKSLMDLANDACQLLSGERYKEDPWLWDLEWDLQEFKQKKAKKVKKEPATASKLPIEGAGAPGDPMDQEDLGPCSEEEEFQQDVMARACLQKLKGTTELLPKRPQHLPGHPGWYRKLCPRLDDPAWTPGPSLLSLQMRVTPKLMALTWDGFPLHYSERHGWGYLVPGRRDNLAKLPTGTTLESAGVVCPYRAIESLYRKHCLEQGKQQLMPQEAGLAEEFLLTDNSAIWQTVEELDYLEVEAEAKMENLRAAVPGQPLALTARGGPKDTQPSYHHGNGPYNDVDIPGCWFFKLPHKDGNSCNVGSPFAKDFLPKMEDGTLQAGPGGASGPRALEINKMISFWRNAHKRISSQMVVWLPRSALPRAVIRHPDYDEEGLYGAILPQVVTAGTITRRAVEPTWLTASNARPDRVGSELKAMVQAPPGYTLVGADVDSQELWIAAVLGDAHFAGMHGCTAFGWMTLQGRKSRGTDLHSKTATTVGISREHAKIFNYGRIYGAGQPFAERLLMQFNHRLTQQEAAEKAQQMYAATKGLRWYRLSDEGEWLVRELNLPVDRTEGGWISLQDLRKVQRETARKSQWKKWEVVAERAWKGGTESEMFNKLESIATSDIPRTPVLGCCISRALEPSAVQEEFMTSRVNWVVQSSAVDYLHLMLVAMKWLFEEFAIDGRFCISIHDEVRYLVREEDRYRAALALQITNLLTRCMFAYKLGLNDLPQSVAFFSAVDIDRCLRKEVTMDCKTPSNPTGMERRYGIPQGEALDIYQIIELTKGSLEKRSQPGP
The data set can be described thus: Inhibition of human DNA polymerase gamma assessed as incorporation of [alpha-32P]dCTP up to 1mM preincubated for 30 mins by whatman DE81 paper binding assay. The essentials:
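Human DNA polymerase α (20 μg/ml) or γ (50 μg/ml) in 50 mM Tris pH 7.5, 50 mM NaCl, activated calf thymus DNA, 20 μM each dNTP, [α-32P]dCTP, 5 mM MgCl2. Nucleotide inhibitor up to 1 mM. 37°C, quenched with EDTA at 30 min. Product measured by DE81 paper binding; IC50 by nonlinear fit.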

The next data set relates to Yellow fever virus. Description: Antiviral activity against Yellow fever virus 17D by neutral red assay. Type of data set: functional.
Data set [3] in a line: Cytotoxicity against human HuH7 cells assessed as effect on cellular GAPDH RNA level after 8 days by quantitative real-time PCR. Type of data set: cell-based, Huh-7. A general note: In qPCR the cycle at which signal appears reflects the starting amount.
Data set [4] is described as follows: Cytotoxicity against human BxPC3 cells assessed as effect on cellular GAPDH RNA level after 8 days by quantitative real-time PCR. The class given is cell-based, BXPC-3.
The next data set deals with HepG2. Description: Cytotoxicity against human HepG2 cells assessed as effect on ribosome RNA gene level at up to 100 uM after 14 days by quantitative real-time PCR assay. Type of data set: cell-based. The note with it: hepg2, 336 h. In short, it runs like this: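 HepG2 or CEM cells incubated 14 days with compound up to 100 μM, ddC as control. Medium and compound replenished on days 7 and 11. Mitochondrial COXII gene and nuclear rDNA measured by multiplex quantitative RT-PCR.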

A short description of data set [5]: Cytotoxicity against human CEM cells. The following applies: CEM (CCRF-CEM) cells. The class given is cell-based. The essentials: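 Cells treated 8 days with compound serially diluted from 100 μM in DMSO-containing medium, gemcitabine (1 μM) or DMSO control. Viability by MTS-type tetrazolium assay, absorbance at 490 nm with medium-only blanks. Value derived by comparison with DMSO control wells.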

In data set [6] the test system is Hepatitis C virus. The data set can be described thus: Antiviral activity against Hepatitis C virus harboring wild-type NS5B infected in human HuH7 cells by luciferase-based replicon assay. The class given is functional, Hepacivirus hominis. The following applies: Huh-7.
The subject of data set [7] is Hepatitis C virus. Description: Antiviral activity against Hepatitis C virus harboring NS5B polymerase S282T mutant gene infected in human HuH7 cells by luciferase-based replicon assay. Type of data set: functional, Hepacivirus hominis. The following applies: Huh-7. On the technique in general: Replicon systems follow genome replication, usually without infectious particles.

Data set [8] relates to Hepatitis C virus. The data set can be described thus: Antiviral activity against Hepatitis C virus harboring wild-type NS5B infected in human lunet cells by luciferase-based replicon assay. The class given is functional, Hepacivirus hominis. In short, it runs like this:
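ET-lunet cells with the ET genotype 1b replicon, wild-type or S96T/N142T (ET replicon with these mutations electroporated into Lunet cells, selected in 0.2 mg/ml G418). 3,000 cells/well, 4 days with serially diluted compound. Firefly luciferase luminescence read-out; EC90 from dose–response.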

For data set [9], the system named is Hepatitis C virus. Description: Antiviral activity against Hepatitis C virus assessed as inhibition of viral rebound at 2 uM after 3 weeks in presence of G418. The class given is functional, organism-based. The following applies: Hepacivirus hominis. In short, it runs like this: (§1)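 ET-lunet replicon cells, 1 × 10^5/well, no G418, with compound at 0.1, 1 or 2 μM (final DMSO 0.5%). Passaged 1:3 or 1:4 every 3–4 days for 3 weeks with fresh compound, then 3 more weeks with 0.25 mg/ml G418 and no inhibitor. HCV RNA by RT-PCR normalized to rRNA (ΔΔCt vs DMSO) at each passage. Crystal violet colony staining at 6 weeks.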

The test system of data set [10] is Hepatitis C virus. The data set can be described thus: Antiviral activity against Hepatitis C virus assessed as clearance of HCV from replicon cells at 2 uM. Type of data set: functional, organism-based. The following applies: Hepacivirus hominis. In short, it runs like this: as §1

For orientation: IC50 means the midpoint of a concentration-inhibition curve. In the case of `C[C@@]1(F)[C@H](O)[C@@H](COP(=O)(O)OP(=O)(O)OP(=O)(O)O)O[C@H]1n1ccc(=O)[nH]c1=O` [GS-461203], the figures for the IC50 (with Hepatitis C virus [1]; in data set [2]) were 1.6 µM and over 1000 µM, respectively.
One may read the EC50 as the concentration at which the effect is half-maximal. Lower therefore signals higher potency in that assay. In general, CC50 refers to the concentration at which the toxic effect on the cells reaches its halfway point. By EC90 is commonly meant the concentration needed for an effect of 90%. In turn, `CC(C)OC(=O)[C@H](C)NP(=O)(OC[C@H]1O[C@@H](n2ccc(=O)[nH]c2=O)[C@](C)(F)[C@@H]1O)Oc1ccccc1` (some centres not stated) displayed an EC50 in the data set with Yellow fever virus of over 100 µM. Besides, the 50% cytotoxic concentration (CC50) at 192 h in data set [3] and in data set [4] was over 100 µM throughout. Also, in the data set on HepG2, the Activity result is “Non-toxic”. The molecule also showed a CC90 in data set [5] of 28.5 µM. Also, the EC90 in the data set on Hepatitis C virus [6] amounted to 0.45 µM; with Hepatitis C virus [7], 7.4 µM; with Hepatitis C virus [8], 0.52 µM. Further, the inhibition entry in the data set with Hepatitis C virus [9] was “Active”. Also, in the data set on Hepatitis C virus [10], the result was Active.
